Measured values pooled from the literature.
Lines come from different studies, so protocols differ.

With CCOC(=O)c1c(NC(=O)CNC(C)C)sc2c1CCCCC2 the AUC(0-inf) was 311 ng·h/mL (male mouse; plasma; intraperitoneal; 5 mg/kg; single dose).
CC(C)[C@@H](CS(=O)(=O)C(C)C)N1C(=O)[C@@](C)(CC(=O)O)C[C@H](c2cccc(Cl)c2)[C@H]1c1ccc(Cl)cc1 has an AUC(0-inf) of 36.3 ng·h/mL (FVB mouse; brain; oral; 20 mg/kg; single dose).
With NCc1ccc(-c2nn(Cc3ccncc3)c3ccccc23)o1 the AUC(0-t) was 5240 ng·h/mL (male CD-1 mouse; plasma; intraperitoneal; 30 mg/kg).
For OCc1nc2ccc(NCc3ccc(C(F)(F)F)cc3)cc2[nH]1, the AUC(0-inf) was 2730 ng·h/mL (male BALB/c mouse; plasma; oral; 10 mg/kg).
O=C1CCC(N2Cc3cc(C4CCN(Cc5ccccc5)CC4)ccc3C2=O)C(=O)N1 (stereo not shown) gave an AUC(0-inf) of 355 ng·h/mL (male CD-1 mouse; plasma; intravenous; 1 mg/kg).
For O=C1CCC(N2Cc3cc(CO)c(F)cc3C2=O)C(=O)N1 (stereo not shown), the AUC(0-inf) was 316 ng·h/mL (male CD-1 mouse; plasma; intravenous; 1 mg/kg).
COCC(=O)N1CCc2[nH]c3c(Cl)c(Cl)ccc3c2[C@@H]1C gave an AUC(0-inf) of 3.28 µM·h (C57BL/6 mouse; blood; intravenous; 1 mg/kg).
With CO[C@H]1/C=C/O[C@@]2(C)Oc3c(C)c(O)c4c(c3C2=O)C2=NC3(CCN(CC(C)C)CC3)NC2=C(NC(=O)/C(C)=C\C=C\[C@H](C)[C@H](O)[C@@H](C)[C@@H](O)[C@@H](C)[C@H](OC(C)=O)[C@@H]1C)C4=O the AUC was 8070 ng·h/mL (female CD-1 mouse; plasma; intravenous; 5 mg/kg).
With Cc1nc2ccc(OCc3ccc(C(F)(F)F)cc3)cc2[nH]1 the AUC(0-inf) was 13200 ng·h/mL (male BALB/c mouse; plasma; oral; 10 mg/kg).
COc1cccc2c(N3CCC(CCP(=O)(O)O)CC3)ncnc12 has an AUC(0-inf) of 18300 ng·h/mL (female C57BL/6 mouse; serum; subcutaneous; 50 mg/kg).
For CN(C)C(=O)c1cc2cnc(Nc3ccc(-c4ccc5c(=O)cc(N6CCOCC6)oc5c4)cc3)nc2n1C1CCCC1, the AUC(0-inf) was 2890 ng·h/mL (BALB/c mouse; plasma; oral; 20 mg/kg).
NCc1cc2c(cc1F)C(=O)N(C1CCC(=O)NC1=O)C2 (stereo not shown) has an AUC(0-inf) of 262 ng·h/mL (male CD-1 mouse; plasma; oral; 10 mg/kg).
CCOC(=O)C1=C(CN2CCC[C@@H]2C(=O)Nc2ccc(B(O)O)cc2)NC(c2nccs2)=N[C@H]1c1ccc(F)cc1Br gave an AUC(0-inf) of 723 ng·h/mL (CD-1 mouse; plasma; intravenous; 2 mg/kg).
